Results published in ChEMBL document CHEMBL1137301 (J Med Chem, 2006).
pKi: −log10 of the molar value.

Key:
[1] = target: T1, Melatonin receptor type 1A (Homo sapiens, UniProt P48039); experiment: Intrinsic activity at human MT1 receptor expressed in NIH3T3 cells assessed as stimulation of [35S]GTPgammaS binding relative to MLT; assay type: functional, cell-based
[2] = target: T2, Melatonin receptor type 1B (Homo sapiens, UniProt P49286); experiment: Displacement of 2-[125I]iodomelatonin from human MT2 receptor expressed in NIH3T3 cells; assay type: cell-based
T2 sequence (P49286 whole entry): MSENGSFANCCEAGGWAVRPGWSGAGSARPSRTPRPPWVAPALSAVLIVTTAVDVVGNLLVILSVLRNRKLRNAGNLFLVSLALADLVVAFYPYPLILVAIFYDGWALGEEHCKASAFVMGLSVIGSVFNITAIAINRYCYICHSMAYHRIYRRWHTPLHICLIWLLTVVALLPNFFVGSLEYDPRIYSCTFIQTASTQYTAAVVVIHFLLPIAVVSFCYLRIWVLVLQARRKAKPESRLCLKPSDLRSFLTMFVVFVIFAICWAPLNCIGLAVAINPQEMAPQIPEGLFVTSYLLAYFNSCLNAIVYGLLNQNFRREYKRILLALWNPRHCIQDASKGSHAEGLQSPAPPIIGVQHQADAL

[3] = target: T3, Melatonin receptor type 1B (Homo sapiens) (UniProt P49286); experiment: Intrinsic activity at human MT2 receptor expressed in NIH3T3 cells assessed as stimulation of [35S]GTP-gamma-S binding relative to MLT; assay type: functional, cell-based
T3 sequence (whole entry): T2 sequence (P49286 whole entry)

[4] = target: T1, Melatonin receptor type 1A; experiment: Displacement of 2-[125I]iodomelatonin from human MT1 receptor expressed in NIH3T3 cells; assay type: cell-based
[5] = target: Melatonin receptor (Homo sapiens) (UniProt P48039+P49286); experiment: Selectivity for human MT2 receptor over MT1 receptor; assay type: protein assay
Melatonin receptor (Homo sapiens), sequence (P48039 whole entry, looked up, one chain of several): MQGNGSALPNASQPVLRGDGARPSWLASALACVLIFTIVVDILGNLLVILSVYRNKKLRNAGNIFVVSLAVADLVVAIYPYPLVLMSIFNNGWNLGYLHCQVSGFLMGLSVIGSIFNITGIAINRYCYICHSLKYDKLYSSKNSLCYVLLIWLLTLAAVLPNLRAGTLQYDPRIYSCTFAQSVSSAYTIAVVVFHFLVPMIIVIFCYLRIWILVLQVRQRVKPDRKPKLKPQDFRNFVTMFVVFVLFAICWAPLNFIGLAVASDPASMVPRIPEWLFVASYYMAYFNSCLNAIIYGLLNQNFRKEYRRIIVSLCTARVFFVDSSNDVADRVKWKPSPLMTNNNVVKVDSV
Procedure, shortened: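 Incubation was 90 min at 37 °C in 50 mM Tris/HCl, pH 7.4, with nonspecific binding defined by 10 µM MLT. Ki came from IC50 via Cheng-Prusoff, mean of at least three runs in duplicate. The ratio compares MT1 and MT2 Ki.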

[6] = target: T1, Melatonin receptor type 1A; experiment: Activity at human MT1 receptor expressed in NIH3T3 cells assessed as inhibition of MLT-stimulated [35S]GTP-gamma-S binding; assay type: functional, cell-based; settings: filed as partial agonist
[7] = target: T3, Melatonin receptor type 1B (Homo sapiens); experiment: (§1) Activity at human MT2 receptor expressed in NIH3T3 cells assessed as inhibition of MLT-stimulated [35S]GTPgammaS binding; assay type: functional, cell-based
Procedure, shortened: (§2)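 Antagonism was measured in [35S]GTPγS binding on human MT2 NIH3T3 membranes (30 min, 30 °C; GDP 50 µM, NaCl 100 mM, MgCl2 3 mM). MLT concentration-response curves were run alone and with antagonist at 1, 10, 100 and 1000 nM.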

[8] = target: T2, Melatonin receptor type 1B; experiment: as §1; assay type: functional, cell-based; settings: read-out: pA2 (converted); procedure, shortened: as §2

T1 sequence (P48039 whole entry): as the sequence (P48039 whole entry, looked up, one chain of several) above

Structure (SMILES) | Intrinsic activity [1] | pKi [2] | Intrinsic activity [3] | pKi [4] | Selectivity ratio [5] | Activity [6] | Activity ([7]; filed as partial agonist) | Kb [8] | Activity ([7]; filed as antagonist)
COc1cccc(C(=CCNC(C)=O)c2cccc(OC)c2)c1 | 0.2 | 9.56 | 0.34 | 7.23 | 214 | Partial agonist | Partial agonist |  | 
COc1cccc(/C(=C\CNC(=O)C2CCC2)c2ccccc2)c1 | -0.04 | 8.81 | -0.02 | 6.59 |  |  |  |  | 
COc1cccc(/C(=C/CNC(=O)C2CCC2)c2ccccc2)c1 | 0.29 | 9.28 | 0.13 | 7.03 | 178 |  |  | 0.389 nM | Antagonist
COc1ccc(Cc2ccccc2)c(CCNC(C)=O)c1 | 0.24 | 8.22 | 0.06 | 7.16 |  |  |  |  | 
CCC(=O)NCCC(c1ccccc1)c1cccc(OC)c1 (racemic) | 0.31 | 8.30 | 0.28 | 6.44 |  |  |  |  | 
COc1cccc(/C(=C/CNC(C)=O)c2ccccc2)c1 | 0.54 | 9.66 | 0.38 | 8.57 |  | Partial agonist | Partial agonist |  | 
CC(=O)NCC(Cc1ccccc1)c1ccccc1 (configuration not stated) | -0.3 | 6.38 | -0.43 | 6.15 |  |  |  |  | 
COc1cccc(C(CCNC(C)=O)c2ccccc2)c1 (racemic) | 0.24 | 8.27 | 0.04 | 5.66 | 407 |  |  |  | 

Continued by rising pKi [2], values first:

Intrinsic activity [1] | pKi [2] | Intrinsic activity [3] | pKi [4] | Selectivity ratio [5] | Activity [6] | Activity ([7]; filed as partial agonist) | Kb [8] | Activity ([7]; filed as antagonist) | Structure (SMILES)
0.24 | 6.18 | 0.48 | 6.41 |  |  |  |  |  | CCC(=O)NCCc1cccc(Cc2ccccc2)c1
-0.23 | 6.28 | -0.15 | 5.44 |  |  |  |  |  | CC(=O)NC/C(=C/c1ccccc1)c1ccccc1
-0.23 | 6.69 | -0.18 | 6.16 |  |  |  |  |  | COc1cccc(C(CNC(C)=O)Cc2ccccc2)c1 (configuration not stated)
-0.13 | 6.72 | -0.25 | 6.28 |  |  |  |  |  | CCC(=O)NCC(Cc1ccccc1)c1cccc(OC)c1 (configuration not stated)
0.11 | 6.83 | 0.18 | 5.92 |  |  |  |  |  | CC(=O)NC/C(=C\c1ccccc1)c1ccccc1
-0.19 | 6.85 | -0.23 | 5.38 |  |  |  |  |  | CC(=O)NCCC(c1ccccc1)c1ccccc1
-0.18 | 7.88 | -0.2 | 6.04 |  |  |  |  |  | O=C(NCC=C(c1ccccc1)c1ccccc1)C1CCC1
-0.03 | 7.94 | 0.19 | 6.29 |  |  |  |  |  | CC(=O)NCC=C(c1ccccc1)c1ccccc1
0.21 | 8.58 | 0.27 | 6.26 | 209 |  |  |  |  | CCCC(=O)NCCC(c1ccccc1)c1cccc(OC)c1 (racemic)
0.45 | 8.60 | 0.3 | 6.64 |  |  |  |  |  | COc1cccc(/C(=C\CNC(C)=O)c2ccccc2)c1
